Measured values taken from ChEMBL document CHEMBL1140143, “Combining ligand-based pharmacophore modeling, quantitative structure-activity relationship analysis and in silico screening for the discovery of new potent hormone sensitive lipase inhibitors” (J Med Chem, 2008).
pIC50: −log10 of the molar value.

Legend:
[1] = molecular target: T1, Hormone-sensitive lipase (Rattus norvegicus) (UniProt P15304); experiment: Inhibition of HSL in Wistar rat isolated fat cells at 10 uM by spectrophotometric assay
T1 sequence (whole entry): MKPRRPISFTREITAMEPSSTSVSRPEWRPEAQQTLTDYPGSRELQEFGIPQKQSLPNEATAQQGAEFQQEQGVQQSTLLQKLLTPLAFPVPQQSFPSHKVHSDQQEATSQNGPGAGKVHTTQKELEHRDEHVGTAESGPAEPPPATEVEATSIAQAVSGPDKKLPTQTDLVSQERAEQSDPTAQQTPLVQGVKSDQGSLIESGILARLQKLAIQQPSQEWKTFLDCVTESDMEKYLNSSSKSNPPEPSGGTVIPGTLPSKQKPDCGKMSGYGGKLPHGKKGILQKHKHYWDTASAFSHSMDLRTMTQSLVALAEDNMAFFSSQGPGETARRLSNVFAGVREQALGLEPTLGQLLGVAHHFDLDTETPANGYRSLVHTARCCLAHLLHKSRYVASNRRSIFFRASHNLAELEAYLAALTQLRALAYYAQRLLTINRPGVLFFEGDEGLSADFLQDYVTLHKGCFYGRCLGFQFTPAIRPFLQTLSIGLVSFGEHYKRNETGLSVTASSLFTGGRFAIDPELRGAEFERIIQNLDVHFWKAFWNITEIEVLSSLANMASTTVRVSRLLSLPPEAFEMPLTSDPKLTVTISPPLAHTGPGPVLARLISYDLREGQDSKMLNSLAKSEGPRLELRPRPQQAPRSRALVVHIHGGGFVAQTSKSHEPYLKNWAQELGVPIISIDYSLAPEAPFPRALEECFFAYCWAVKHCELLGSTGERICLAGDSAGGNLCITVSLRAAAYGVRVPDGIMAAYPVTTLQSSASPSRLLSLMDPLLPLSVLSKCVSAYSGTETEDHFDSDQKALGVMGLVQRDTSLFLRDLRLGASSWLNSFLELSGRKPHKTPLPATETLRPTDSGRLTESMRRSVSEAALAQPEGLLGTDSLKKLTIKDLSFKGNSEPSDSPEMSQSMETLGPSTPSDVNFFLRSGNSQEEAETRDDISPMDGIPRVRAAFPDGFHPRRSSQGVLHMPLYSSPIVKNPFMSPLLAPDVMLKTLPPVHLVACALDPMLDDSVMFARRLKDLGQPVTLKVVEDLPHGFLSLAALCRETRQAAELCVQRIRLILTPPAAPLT
In short: (§1)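 HSL extract from male Wistar rat epididymal fat cells (collagenase-isolated, homogenized in Tris-HCl pH 7.0/sucrose, ether-extracted supernatant). Enzyme preincubated with compound 30 min at 37 °C, then p-nitrophenyl butyrate added at 10 µM in phosphate buffer pH 7.25 with dithioerythritol; DMSO ≤1.0%. A400 read at 1, 3, 6 min at 37 °C; residual activity versus no-compound control; mean of ≥3 measurements.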

Hormone-sensitive lipase = molecular target: T2, Hormone-sensitive lipase (Rattus norvegicus, UniProt P15304); experiment: Inhibition of HSL in Wistar rat isolated fat cells by spectrophotometric assay
T2 sequence (P15304 whole entry): T1 sequence (whole entry)

[2] = molecular target: T1, Hormone-sensitive lipase (Rattus norvegicus); experiment: Inhibition of HSL in Wistar rat isolated fat cells at 1 uM by spectrophotometric assay; in short: as §1

| SMILES | inhibition [1] | pIC50 (Hormone-sensitive lipase) | inhibition [2] |
| --- | --- | --- | --- |
| COc1ccc(C(=O)c2ccccc2)c(O)c1 [OXYBENZONE] | 44% | 5.49 | – |
| CC(=O)Oc1cc(OCCCc2ccc(F)cc2)cc2c1-c1ccccc1CC2 | – | – | 24% |
| CC1(C)C(C(=O)OC(C#N)c2cccc(Oc3ccccc3)c2)C1(C)C (stereo unspecified) | – | – | 35% |
| COc1cccc(CSC(C(=O)O)c2ccccc2)c1 (stereo unspecified) | – | 6.29 | 67% |
| O=C(NC(Cc1ccccc1)C(=O)O)C(=O)c1c[nH]c2ccc(Cl)cc12 (stereo unspecified) | 26% | – | – |
| CC(C)C(C(=O)OC(C#N)c1cccc(Oc2ccccc2)c1)c1ccc(Cl)cc1 (stereo unspecified) | – | – | 37% |
| CC(C)=NNc1ccnc(SCc2ccccc2)n1 | 2% | – | – |
| COC(=O)Cc1nc2ccc(OC)cc2nc1O | 15% | – | – |
| O=C(OCc1ccccc1)c1ccccc1 [BENZYL BENZOATE] | 66% | 5.96 | – |
| Cc1ccc(-c2nc(SCc3ccccc3)nc(O)c2CCO)cc1 | – | – | 45% |
| CCOC(=O)c1nc2ccccc2nc1NCc1ccc(OC)cc1 | – | – | 27% |
| O=c1c(O)c(-c2ccccc2)oc2ccccc12 | – | – | 23% |
| Cc1ncc(COCc2ccccc2)c(CO)c1OCc1ccccc1 | 31% | – | – |
| COc1cc(CNC(=O)CCCC/C=C/C(C)C)ccc1O | 33% | – | – |
| COc1ccc(Br)c(C(=O)O)c1OS(=O)(=O)c1ccc(C)cc1 | 30% | – | – |
| CCOC(=O)c1c(C)c2c(n1C)CC/C(=C\N1CCCCC1)C2=O | 10% | – | – |
| O=C(O)/C(=N\OCc1ccccc1)c1ccccc1 | – | – | 21% |
| COC(=O)c1cc(Oc2ccc(Cl)cc2Cl)ccc1[N+](=O)[O-] [BIFENOX] | – | 6.37 | 60% |
| CC(C)[C@H](C(=O)O[C@H](C#N)c1cccc(Oc2ccccc2)c1)c1ccc(Cl)cc1 | – | – | 33% |
| CCC(CCC#N)C(=O)c1ccc(C)o1 (stereo unspecified) | 14% | – | – |
| O=S(=O)(Oc1ccc(Cl)cc1)c1ccc(Cl)cc1 | 26% | – | – |
| Cc1ccc(S(=O)(=O)Nc2cccc3cc(Cl)ccc23)cc1 | – | – | 15% |

| SMILES | inhibition [1] | pIC50 (Hormone-sensitive lipase) | inhibition [2] |
| --- | --- | --- | --- |
| COc1ccc(C(O)c2cc3ccccc3n2S(=O)(=O)c2ccccc2)cc1 (stereo unspecified) | 29% | – | – |
| Cc1c(C(C)C)c(=O)on1C(=O)N1CC(C)CCC1C (stereo unspecified) | – | 6.34 | – |
| Cc1c(C(C)C)c(=O)on1C(=O)N1CCCCCC1 | – | 7.21 | – |
| Cc1c(C(C)C)c(=O)on1C(=O)N1CCNCC1 | – | < 6.00 | – |
| Cc1c(C2CCCC2)c(=O)on1C(=O)N1CCC(c2ccccc2)CC1 | – | 7.62 | – |
| CCCCCCSc1nc(-c2ccc(C)cc2)nn1C(=O)N(C)c1ccccc1 | – | 7.91 | – |
| COC(=O)C1Oc2ccc(Cl)cc2C1=O (stereo unspecified) | 3% | – | – |
| Cc1c(C(C)C)c(=O)on1C(=O)N1CCC(O)CC1 | – | 6.78 | – |
| Cc1c(C(C)C)c(=O)on1C(=O)N1CC=CC1 | – | 7.14 | – |
| CCSc1nc(-c2ccc(OC)cc2)nn1C(=O)N1CCOCC1 | – | 6.80 | – |
| O=C(CC(=O)c1ccccc1)c1ccccc1 | 28% | – | – |
| COC(=O)c1nnn(CCc2c[nH]c3ccccc23)c1C(=O)OC | 52% | 5.30 | – |
| O=C(COC(=O)c1ccccc1)c1ccccc1 | – | – | 9% |
| Cc1c(C(C)C)c(=O)on1C(=O)N1CCCC1 | – | 7.82 | – |
| CCCCOc1ccc(Oc2ccc(C(F)(F)F)cc2[N+](=O)[O-])cc1 | – | 6.68 | 64% |
| Cc1c(C(C)C)c(=O)on1C(=O)N1CCCCCCC1 | – | 6.05 | – |
| COC1=CC(=O)OC(C)(c2ccccc2)C1 (stereo unspecified) | 24% | – | – |
| CCSc1nc(-c2ccc(Cl)cc2)nn1C(=O)N(C)C | – | 8.43 | – |
| CCSCc1ccccc1OC(=O)NC [ETHIOFENCARB] | 52% | 6.43 | – |
| Cc1c(C2CCSCC2)c(=O)on1C(=O)N1CCCCC1 | – | 7.96 | – |
| O=C(N1CCOCC1)n1nc(-c2ccc(Cl)cc2)nc1SCC(F)(F)F | – | 6.80 | – |
| O=C(/C(=N/c1ccccc1)NO)c1ccccc1 | 23% | – | – |

| SMILES | inhibition [1] | pIC50 (Hormone-sensitive lipase) | inhibition [2] |
| --- | --- | --- | --- |
| CCCCCCSc1nc(-c2ccc(Cl)cc2)nn1C(=O)N(C)c1ccccc1 | – | 8.15 | – |
| CSc1nc(/C=C/c2ccccc2)nn1C(=O)N(C)C | – | 6.05 | – |
| COc1ccc2cc([C@H](C)C(=O)O)ccc2c1 | 64% | – | – |
| Cc1c(C(C)C)c(=O)on1C(=O)N(C)c1ccccc1 | – | 8.15 | – |
| Cc1c(C(C)C)c(=O)on1C(=O)N1CCCC(C)(C)C1 | – | 8.15 | – |
| Cc1c(C(C)C)c(=O)on1C(=O)N1CCC(C(=O)c2ccccc2)CC1 | – | 6.60 | – |
| Cc1c(C(C)C)c(=O)on1C(=O)N1CCC(c2cccc(F)c2)CC1 | – | 7.92 | – |
| O=C(N1CCCCC1)n1nc(-c2ccc(Cl)cc2)nc1SC1CCCCC1 | – | 6.05 | – |
| COC1=CC(=O)OC(c2ccco2)C1 (stereo unspecified) | 12% | – | – |
| CCOc1ccc([Si](C)(C)CCCc2ccc(F)c(Oc3ccccc3)c2)cc1 | – | – | 6% |
| CN(C(=O)n1nc(-c2ccc(Cl)cc2)nc1SCC(F)(F)F)c1ccccc1 | – | 8.52 | – |
| Cc1ccc(C2CCN(C(=O)n3oc(=O)c(C(C)C)c3C)CC2)cc1 | – | 7.43 | – |
| COC(=O)c1ccc(C)c(NS(=O)(=O)c2ccc3c(c2)c(=O)sn3C)c1 | 24% | – | – |
| COc1ccc(Cc2ccc3nc(O)cc(C)c3c2)cc1S(=O)(=O)O | 24% | – | – |
| Cc1c(C(C)C)c(=O)on1C(=O)N1CCC(O)(c2ccccc2)CC1 | – | < 6.00 | – |
| Cc1ccc(-c2nc(SCc3ccccc3)[nH]c(=O)c2CCO)cc1 | – | 5.53 | – |
| O=C(/C=C/c1ccccc1)OCCc1ccccc1 | – | – | 12% |
| CCSc1nc(-c2ccc(OC)cc2)nn1C(=O)N(C)c1ccccc1 | – | 8.28 | – |
| Cc1c(CC(C)C)c(=O)on1C(=O)N1CCC(C)CC1 | – | 8.52 | – |
| Cc1c(C(C)C)c(=O)on1C(=O)N1CCOCC1 | – | 7.28 | – |
